Assay results pooled from the literature.
Lines come from different studies, so protocols differ.
Observed: cell growth or viability

C=C(NC(=O)C(=C)NC(=O)c1csc(C2=N[C@@H]3c4csc(n4)[C@H]4NC(=O)c5csc(n5)[C@H]([C@](C)(O)[C@@H](C)O)NC(=O)[C@H]5CSC(=N5)/C(=C/C)NC(=O)[C@H]([C@@H](C)O)NC(=O)c5csc(n5)[C@]3(CC2)NC(=O)[C@H](C)NC(=O)C(=C)NC(=O)[C@H](C)NC(=O)[C@H]([C@@H](C)CC)N[C@@H]2C=Cc3c([C@H](C)O)cc(nc3[C@H]2O)C(=O)O[C@@H]4C)n1)C(N)=O
EC50 (SQ20B): 0.7 µM

CC1(C)C[C@H]2[C@H]1CC[C@]1(C)CCC[C@@]2(n2cc(C(=O)O)nn2)C1
inhibition (HT-29; CCK-8; 10 µM): < 50%

O=c1c2cc(Cl)ccc2nc(-c2ccccc2)n1N=Cc1ccc(Cl)cc1Cl
IC50 (LLC-PK1; MTT; 72 h): 264 µM

CC1(C)C[C@H]2[C@H]1CC[C@]1(C)CCC[C@@]2(n2cc(C(=O)Nc3ccc(Cl)cc3)nn2)C1
inhibition (HT-29; CCK-8; 50 µM): 16.8%

Cc1nc(Nc2ncc(C(=O)Nc3c(C)cccc3Cl)s2)cc(N2CC[C@H](O)C2)n1
inhibition (OCI-Ly7; ATP luminescence; 10 µM; 72 h): 57%

O=c1c2cc(Cl)ccc2nc(-c2ccccc2)n1N=Cc1cccnc1
IC50 (LLC-PK1; MTT; 72 h): 326 µM

CCC(=O)NCc1ccc(-c2cnc(C3CN(C(=O)c4ccc(NC(=O)[C@@H]5CC(C)(C)CN5)s4)C3)s2)c2ccccc12
GI50 (IMR-90; SRB; 7 days): > 10 µM

CC1(C)C[C@H]2[C@H]1CC[C@]1(C)CCC[C@@]2(n2cc(C(=O)NCCN)nn2)C1
inhibition (HT-29; CCK-8; 10 µM): 53.4%

O=c1c2cc(Cl)ccc2nc(-c2ccccc2)n1N=Cc1ccc2c(c1)OCO2
IC50 (LLC-PK1; MTT; 72 h): 60.2 µM
